Results on 20 compounds are retold here after PubChem BioAssay.

Assay [1] in a line: HUVEC growth inhibition – cell-based, human, primary screen (AID 575;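 active = viability at or below 30% in both replicate assays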;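 also: 100% = median of untreated cell wells with 0.1% DMSO on each plate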). As to conditions: HUVEC proliferation, CellTiter-Glo luminescence, 72 h; at 10 µM; stronger effect = lower value. Summed up:
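system = HUVEC primary cells | amount = 1250 cells/well | buffer or medium = supplemented EBM, 2% fetal bovine serum | dosing = single-point 10 µM, DMSO 0.1% final | times = 72 h compound incubation | detection = CTG luminescence | read-out = % viability relative to median vehicle-well signal on each plate | control set = vehicle and MePR control wells | format = collagen-coated 384-well format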
For orientation: Cellular ATP, detected with luciferase, serves as a proxy for viable cell number.

Assay [2] is described as follows: H69AR cell proliferation blockers – human, duplicate replicates, primary screen (AID 580;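 active = viability at or under a set limit in both replicates, limit being median viability minus 3 SD, cut at about 48% in these data, passing the limit was not always enough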;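 also: 100% = mean luminescence of untreated wells and 0% = no signal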). As to conditions: H69AR lung tumor cells viability, ATP luminescence, 72 h; at 10 µM; stronger effect = lower value.
Assay [3] is described as follows: MRP1 drug-resistance reversers in H69AR cells – cell-based, doxorubicin co-treatment, pilot screen (AID 601;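 active = viability loss from added drug above about 55%, and viability with drug at most 40%, in both replicates, limit read from the data, passing the limit was not always enough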). As to conditions: CellTiter-Glo, 72 h, at 10 µM; for differential viability (reversal): stronger effect = higher value.
Assay [4] can be described thus: yeast transport mutant growth inhibition pilot in 384-well plates, post-Golgi transport modulator project (AID 636; in the data active = inhibition above about 31%). Conditions: absorbance 615 nm, about 18 h, stronger effect = higher value.
Assay [5] can be described thus: growth suppression of yeast trafficking mutant, preliminary HTS, modulators of trafficking downstream of Golgi apparatus project, 1536-format plate, OD 615 nm (AID 637). Conditions: yeast transport mutant growth, absorbance 615 nm, 18 h; stronger effect = higher value.
Setting [6] is: H69AR cells + 2 uM doxorubicin, measured here: viability with 2 uM doxorubicin, stronger effect = lower value.
Setting [7] is: H69AR cells, compound alone cytotoxicity.

Molecules are shown by their SMILES. Active and inactive are the calls of the source. Rule as the data show it, unless noted: active = inhibition above about 30%; inactive = the rest.

For the compound `Cc1cc(C)n(S(=O)(=O)c2cc(C(=O)O)c(Cl)cc2Cl)n1`, the viability (commonly a read-out of living cells in per cent, often relative to untreated cells) in assay [1] was 102% (inactive); in assay [2], 82.6% (inactive); in assay [3] (setting [6]) it was 92.8%; in assay [3] (setting [7]), 82.6%. Also, the differential viability (reversal) in assay [3] (H69AR cells + 2 uM doxorubicin) is -10.2% (inactive). For the same compound, the inhibition (usually the relative decrease from the control value, in per cent) in assay [4] is -3.47% (inactive); in assay [5] it was 4.29% (inactive).

As to `O=C(CN1c2cccc3cccc(c23)S1(=O)=O)N1CCOCC1`, the viability was 105% (inactive) in assay [1], 92.5% (inactive) in assay [2], 93.4% in assay [3] (setting [6]) and 92.5% in assay [3] (setting [7]). Also, the differential viability (reversal) in assay [3] (H69AR cells + 2 uM doxorubicin) is -0.865% (inactive). Further, the inhibition is -3.2% (inactive) in assay [4] and 0.16% (inactive) in assay [5].

For `C#CCN1C(=O)C(O)(CC(=O)c2cc(OC)ccc2OC)c2ccccc21` (stereo not given), the viability is 78.6% (inactive) in assay [1], 38.7% (active) in assay [2], 55.5% in assay [3] (setting [6]) and 38.7% in assay [3] (setting [7]). Also, in assay [3] (H69AR cells + 2 uM doxorubicin), the differential viability (reversal) is -16.8% (inactive). Further, the inhibition is -4.8% (inactive) in assay [4] and 1.9% (inactive) in assay [5].

On to `COc1cc2c(cc1OC)CN(Cc1nc3ccsc3c(=O)[nH]1)CC2`, for which the viability in assay [1] was 99.5% (inactive); in assay [2], 92.2% (inactive); in assay [3] (setting [6]), 84.6%; in assay [3] (setting [7]) it was 92.2%. For the same compound, in assay [3] (H69AR cells + 2 uM doxorubicin), the differential viability (reversal) was 7.59% (inactive). The inhibition in assay [4] was -2.73% (inactive); in assay [5] it was 3.17% (inactive).

Turning to `COc1ccc(OC)c(N2Cc3cc(C)c(C)cc3C2)c1`, the viability in assay [1] is 114% (inactive); in assay [2] it was 95.3% (inactive); in assay [3] (setting [6]), 88.4%; in assay [3] (setting [7]), 95.3%. For the same compound, the differential viability (reversal) in assay [3] (H69AR cells + 2 uM doxorubicin) was 6.88% (inactive). For the same compound, the inhibition in assay [4] was -6.97% (inactive); in assay [5], 4.44% (inactive).

For `Cc1nnc(SCC(=O)N2CCC(C(N)=O)CC2)s1`, the viability in assay [1] was 93.5% (inactive); in assay [2] it was 91.2% (inactive); in assay [3] (setting [6]) it was 99.8%; in assay [3] (setting [7]), 91.2%. Moreover, the differential viability (reversal) in assay [3] (H69AR cells + 2 uM doxorubicin) was -8.62% (inactive). Moreover, the results for the inhibition in assay [4] and in assay [5] were -1.2% (inactive) and -5.24% (inactive), respectively.

As to `Cc1ccc(C)c(Cn2c(=O)n(CCC(=O)NCc3ccco3)c(=O)c3sccc32)c1`, the viability is 74.6% (inactive) in assay [1], 87.7% (inactive) in assay [2], 87.7% in assay [3] (setting [6]) and 87.7% in assay [3] (setting [7]). Moreover, the differential viability (reversal) in assay [3] (H69AR cells + 2 uM doxorubicin) is -0.04% (inactive). For the same compound, the inhibition in assay [4] is -2.86% (inactive); in assay [5], -0.63% (inactive).

Consider `N#Cc1nc(-c2ccccc2Cl)oc1N1CCOCC1`, for which the viability in assay [1] was 84.2% (inactive); in assay [2], 86.8% (inactive); in assay [3] (setting [6]), 83.3%; in assay [3] (setting [7]), 86.8%. Further, the differential viability (reversal) in assay [3] (H69AR cells + 2 uM doxorubicin) was 3.5% (inactive). Moreover, the inhibition in assay [4] was -3.47% (inactive); in assay [5], 14.1% (inactive).

Regarding `COc1cc(NC(=O)Nc2cccc(Cl)c2)c(OC)cc1NC(=O)CN1CCCCC1`, the viability is 20.3% (active) in assay [1], 3.06% (active) in assay [2], 13% in assay [3] (setting [6]) and 3.06% in assay [3] (setting [7]). For the same compound, the differential viability (reversal) in assay [3] (H69AR cells + 2 uM doxorubicin) was -9.94% (inactive). For the same compound, the inhibition was -6.27% (inactive) in assay [4] and -0.95% (inactive) in assay [5].

For `O=C(Nc1ccc(N2CCCC2=O)cc1)c1cccc(F)c1`, the viability in assay [1] was 109% (inactive); in assay [2], 99.9% (inactive); in assay [3] (setting [6]), 78.2%; in assay [3] (setting [7]) it was 99.9%. Also, the differential viability (reversal) in assay [3] (H69AR cells + 2 uM doxorubicin) is 21.6% (inactive). For the same compound, the inhibition in assay [4] is -4.61% (inactive); in assay [5], 0.95% (inactive).

In the case of `CC(C(=O)N1c2ccc(F)cc2CCC1C)N1C(=O)c2ccccc2C1=O` (stereo not given), the viability in assay [1] was 114% (inactive); in assay [2], 91.3% (inactive); in assay [3] (setting [6]), 79.8%; in assay [3] (setting [7]), 91.3%. In addition, the differential viability (reversal) in assay [3] (H69AR cells + 2 uM doxorubicin) is 11.5% (inactive). For the same compound, the inhibition was -5.26% (inactive) in assay [4] and 8.73% (inactive) in assay [5].

For `CC1=C(C(N)=O)C(c2ccc(Cl)cc2Cl)n2ncnc2N1` (stereo not given), the viability in assay [1] is 91.8% (inactive); in assay [2], 101% (inactive); in assay [3] (setting [6]), 84.7%; in assay [3] (setting [7]), 101%. For the same compound, the differential viability (reversal) in assay [3] (H69AR cells + 2 uM doxorubicin) was 16.7% (inactive). Moreover, the inhibition in assay [4] was 0% (inactive); in assay [5], 6.19% (inactive).

For the compound `COc1cccc(C(=O)Nc2cccc(C(=O)N3CCOCC3)c2)c1`, the viability in assay [1] is 97.1% (inactive); in assay [2], 90.1% (inactive); in assay [3] (setting [6]) it was 77.1%; in assay [3] (setting [7]), 90.1%. Also, the differential viability (reversal) in assay [3] (H69AR cells + 2 uM doxorubicin) is 13% (inactive). In addition, the inhibition is -4.68% (inactive) in assay [4] and 0.32% (inactive) in assay [5].

For `O=C(c1cc(-c2cccs2)on1)N1CCc2ccccc2C1`, the viability is 103% (inactive) in assay [1], 104% (inactive) in assay [2], 81.8% in assay [3] (setting [6]) and 104% in assay [3] (setting [7]). In addition, in assay [3] (H69AR cells + 2 uM doxorubicin), the differential viability (reversal) is 21.8% (inactive). Further, the inhibition in assay [4] is -2.24% (inactive); in assay [5], -0.48% (inactive).

Take `Cc1c(C(=O)Nc2ccncc2)oc2c1C(=O)CC(C)(C)C2`: the viability in assay [1] was 95.9% (inactive); in assay [2], 91.3% (inactive); in assay [3] (setting [6]), 96.6%; in assay [3] (setting [7]) it was 91.3%. Also, the differential viability (reversal) in assay [3] (H69AR cells + 2 uM doxorubicin) is -5.27% (inactive). Further, the inhibition was -8.4% (inactive) in assay [4] and -1.43% (inactive) in assay [5].

On to `CCn1c(SCc2cccc(C(F)(F)F)c2)nnc1-c1ccco1`, for which the viability was 93.9% (inactive) in assay [1], 90.1% (inactive) in assay [2], 81.1% in assay [3] (setting [6]) and 90.1% in assay [3] (setting [7]). In addition, the differential viability (reversal) in assay [3] (H69AR cells + 2 uM doxorubicin) is 9% (inactive). In addition, the inhibition was -5.2% (inactive) in assay [4] and -0.16% (inactive) in assay [5].

On to `CCOC(=O)CSc1nnc(CNC(=O)c2ccc(S(=O)(=O)N3CCCC3)cc2)n1C`, for which the viability was 99.1% (inactive) in assay [1], 112% (inactive) in assay [2], 84% in assay [3] (setting [6]) and 112% in assay [3] (setting [7]). Further, the differential viability (reversal) in assay [3] (H69AR cells + 2 uM doxorubicin) was 28.2% (inactive). Moreover, the inhibition in assay [4] is -2.6% (inactive); in assay [5], 0.63% (inactive).

Take `O=C(CN1C(=O)CCS(=O)(=O)c2ccccc21)NCc1ccc(F)cc1`: the viability in assay [1] was 85% (inactive); in assay [2], 98.4% (inactive); in assay [3] (setting [6]), 95.3%; in assay [3] (setting [7]), 98.4%. In addition, the differential viability (reversal) in assay [3] (H69AR cells + 2 uM doxorubicin) was 3.11% (inactive). Further, the results for the inhibition in assay [4] and in assay [5] were -5.2% (inactive) and -3.81% (inactive), respectively.

Take `Cc1cc(NC(=O)COc2ncnc3sc(C)c(C)c23)no1`: the viability in assay [1] is 97.6% (inactive); in assay [2], 89.8% (inactive); in assay [3] (setting [6]) it was 86.7%; in assay [3] (setting [7]) it was 89.8%. The differential viability (reversal) in assay [3] (H69AR cells + 2 uM doxorubicin) is 3.08% (inactive). Also, the inhibition in assay [4] is -3.77% (inactive); in assay [5], 5.56% (inactive).

For the compound `CCCC(=O)Nc1ccccc1-c1nnn(CC(=O)Nc2ccc(OC)cc2)n1`, the viability in assay [1] is 73.8% (inactive); in assay [2] it was 83.1% (inactive); in assay [3] (setting [6]), 97.2%; in assay [3] (setting [7]) it was 83.1%. Moreover, the differential viability (reversal) in assay [3] (H69AR cells + 2 uM doxorubicin) is -14.1% (inactive). The results for the inhibition in assay [4] and in assay [5] were -3.33% (inactive) and 5.4% (inactive), respectively.
